Bioassay records (PubChem)
The sample as a whole holds a higher share of hits than the screen did.
Lmaj promast: inhibitors of Leishmania major promastigote growth | AID 1063 | inhibition, % at 10 µM | Leishmania major promastigotes, resazurin fluorescence viability | hit rate 9% among 200,000; in the data active = inhibition above about 50%;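 also: promastigotes grown with compound for 44 hours at 28 °C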
NALP1 yeast inh: NALP1 inhibition; hit rate 0.61% among 280,000; inhibition, % at 10 µM; S. cerevisiae NALP1/ASC/caspase-1 growth, X-gal OD620, 72 h; in the data active = inhibition mostly above about 24%, no sharp cut-off; inactive = mostly below about 32%
NLRP3 yeast inh: blocks the NALP3 inflammasome reconstituted in yeast; AID 2825; hit rate 0.39% among 330,000; Yeast reconstituted NLRP3/ASC/caspase-1, beta-gal luminescence, 24 h; inhibition, % at 10 µM;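 active = inhibition of 50% or more; inactive = inhibition below 50%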;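 also: plate controls were induced DMSO wells for no effect and uninduced yeast grown without galactose for full effect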
Calb FLC: affects C. albicans growth with fluconazole. C. albicans CaCi-2 + fluconazole, Alamar Blue growth, 48 h. growth inhibition, % (test concentration not listed). hit rate 0.57% among 300,000. AID 1979;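 active = growth inhibition above about 58% in most replicates, limit read from the data, passing the limit was not always enough; inconclusive = exactly half the replicates above a set limit; inactive = most replicates below a set limit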;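 also: all wells also contain fluconazole at 8 µg/ml as a sub-toxic cotreatment; 0% = median of DMSO wells and 100% = median of geldanamycin control wells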
T cruzi inh: T. cruzi replication inhibition; T. cruzi beta-gal in NIH3T3, luminescence, 90 h; inhibition, % (no concentration beside the values); hit rate 1.4% among 300,000; AID 1885;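 active = mean inhibition across valid replicates above about 55%, limit read from the data; inconclusive = mean below that limit but half or more replicates reach it; inactive = mean below it, under half of replicates reach it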;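 also: signal also drops with host cell toxicity which is not excluded here; 0% = plate median of DMSO wells and 100% = zero luminescence signal; higher percent means less beta-gal luminescence so fewer parasites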
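assay system = mouse NIH/3T3 fibroblasts infected with β-gal-expressing T. cruzi Tulahuen C4 | input = 5,000 NIH/3T3 host cells per well | buffer or medium = DMEM plus 2% FBS | timing = 3 h host attachment, then at least 90 h co-culture | measured by = GalScreen luminescence, 60 min | evaluation = luminescence reflecting intracellular parasite burden, expressed as percent inhibition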
PolyA inh: inhibitors of polyadenylation in S. cerevisiae; S. cerevisiae SKY197-pL101 polyadenylation reporter, beta-gal luminescence; efflux-impaired pdr1/pdr3 knockout yeast; score 100 = 6 SD above DMSO; activity score, % at 12 µM; hit rate 0.02% among 300,000; AID 1875;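 active = lowest replicate activity score at least 50, where 100 means six control SD above control mean; inconclusive = lowest score under 50 but half or more replicates reach 50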;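 also: yeast exposed to compound for 9 h at 30 °C; higher score means more reporter readthrough which indicates perturbed polyadenylation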
Active calls of the source: *; ? = inconclusive; / = no result shown.

SMILES	Lmaj promast	NALP1 yeast inh	NLRP3 yeast inh	Calb FLC	T cruzi inh	PolyA inh
COc1cc(CC(=O)Nc2cccc(S(=O)(=O)N(C)c3ccccc3)c2)cc(OC)c1OC	/	/	8	/	/	/
CCOC(=O)c1c(C2CC2)csc1NC(=O)COC(=O)c1cc(OC)c(OC)cc1[N+](=O)[O-]	91*	-2	0	-6	34	-11
Cc1nc2ccc(C(=O)N3c4ccccc4CC3C)cc2s1 (configuration not stated)	0	-10	-3	116*	-4	-3
CCN(CC)c1ccc(/C=C/C(=O)c2ccc(Br)cc2)cc1	-4	35	/	2	16	-22
CN1CCC(OC(=O)c2ccc(Br)cc2)CC1	85*	/	-5	-21	62*	1
CC(NS(=O)(=O)c1cccc(C(=O)NCc2ccncc2)c1)c1ccccc1 (configuration not stated)	/	/	8	/	/	/
O=c1c2ccccc2c2c(O)nc(-c3ccccc3)n2n1Cc1ccccc1	-6	-1	15	1	9	7
CC1CCN(CCCCOc2cccc(Br)c2)CC1	95*	30	24	9	10	-50
Cc1c(Cl)ccc(S(=O)(=O)Nc2cccnc2)c1Cl	/	12	25	77*	1	24
CN1CCN(c2ncnc3c2c(-c2ccccc2)cn3-c2ccc(F)cc2)CC1	58*	7	12	10	31	-17
CCN(c1ccccc1)S(=O)(=O)c1ccc(C(=O)Nc2nnc(C3CC3)o2)cc1	94*	-8	17	79*	72*	3
CN(C(=O)CSc1nc(-c2ccccc2)cn1N)C(c1ccccc1)c1ccccc1	100*	8	-10	-5	8	11
O=C(/C=C/c1ccc(S(=O)(=O)NCc2ccco2)cc1)NCc1ccccc1Cl	15	31	11	48	3	4
Nc1nc(SCC(=O)Nc2ccc([N+](=O)[O-])cc2)[nH]c(=O)c1NC(=O)c1ccc(Br)cc1	/	27*	15	4	1	-2
N#C/C(=N\Nc1cccc([N+](=O)[O-])c1)C(=O)c1ccc(Br)cc1	14	-2	47	97*	28	-24
CSCCC(NC(=O)c1ccccc1Cl)C(=O)Nc1ccncc1 (configuration not stated)	/	/	15	/	/	/
COCCn1c(-c2cccc([N+](=O)[O-])c2)nc2c1c(=O)[nH]c(=O)n2Cc1ccccc1	84*	35	-11	10	15	6
CCOC(=O)CC(NC(=O)C(CC)c1ccccc1)c1ccccc1Cl (configuration not stated)	95*	10	3	-2	12	22
Cc1ccc2nc(COC(=O)c3ccc(Cl)nc3)cc(=O)n2c1	/	/	-7	/	/	/
Cc1ccc(S(=O)(=O)Cc2ccc(C(=O)N3CCc4ccccc4C3)o2)cc1	6	-31	-2	6	5	-1
CC1(C)C(=O)CC[C@@]2(C)[C@H]1CC[C@@]1(C)CC3=C(CC[C@@H]12)[C@@]1(C)CCC(=O)C(C)(C)[C@@H]1CC3	/	/	22	/	/	/
CCNS(=O)(=O)c1ccc(CCC(=O)NCc2ccc(C)cc2)cc1	1	0	16	-11	18	2
CCN(CC(=O)Nc1c(F)cccc1F)C(=O)Cc1csc(-c2ccccc2)n1	/	/	31	-7	-11	-20
CCOC(=O)C1CCCN(c2c(C(=O)c3ccccc3)cnc3ccccc23)C1 (configuration not stated)	51*	-2	4	/	0	/
COc1ccc(NC(=S)NCCCN2CCCC2)cc1Cl	22	-2	4	-21	-11	-5
SMILES	Lmaj promast	NALP1 yeast inh	NLRP3 yeast inh	Calb FLC	T cruzi inh	PolyA inh
O=C1CSC(c2cccc(F)c2)N1c1c(F)cccc1F (configuration not stated)	/	20	14	-4	-9	7
CCC1(c2ccc(Cl)cc2)NC(=S)N(c2ccccc2)N1 (configuration not stated)	-6	14	4	117*	9	-11
COc1ccc(OCC(=O)N/N=C/C=C/c2ccccc2)cc1	-3	26	28	-2	-14	9
O=C1c2ccccc2OCOc2ccccc21	-2	20	25	0	-22	0
CC(=O)Nc1ccc(NC(=O)C2CCC(N3C(=O)C4C5C=CC(C6CC56)C4C3=O)CC2)cc1 (configuration not stated)	/	1	11	-4	-7	7
Cc1ccc(-c2nn(-c3ccccc3)cc2CO)cc1	/	18	26	0	1	-6
Clc1ccc(C(c2ccccc2)N2CCN(c3ccccn3)CC2)cc1 (configuration not stated)	/	4	-5	?	24	1
CCCc1ccc(C2C3=C(CC(C)(C)CC3=O)NC3=C2C(=O)c2ccccc23)cc1 (configuration not stated)	88*	-4	10	105*	45	-11
CN(C)c1ccc(CNC23CC4CC(CC(C4)C2)C3)cc1	87*	/	/	/	/	/
Cc1cc(C(=O)CSc2nc3ccccc3[nH]2)c(C)n1Cc1ccco1	95*	32	16	-31	-7	-12
CCC(C)(C)n1nnnc1CN(Cc1cc2cc(OC)ccc2[nH]c1=O)C1CCCC1	98*	-8	1	18	30	10
Cc1ccc(Cn2nc(C)c(NC(=O)CCCn3nc(C)c([N+](=O)[O-])c3C)c2C)cc1	52*	20	15	2	13	-17
COc1ccc(CCNC(=O)CCCCC(=O)NCCc2ccc(OC)c(OC)c2)cc1OC	/	/	-3	7	-19	4
O=C(CSc1nnc(-c2ccncc2)n1Cc1ccccc1)NC1CCCc2ccccc21 (configuration not stated)	83*	39	8	?	50	-17
CC1CC(C)CN(S(=O)(=O)c2ccc(C(=O)OCC(=O)NCCN3C(=O)CSC3=O)cc2)C1 (configuration not stated)	-13	-2	11	-9	-2	-3
Cc1ccc(C2=NS(=O)(=O)N(C)C(C(=O)Nc3cc(C)n(CC(=O)N4CCCCC4)n3)=C2)cc1	/	33	17	-5	-3	-15
CNC[C@@H]1Oc2ccc(NS(=O)(=O)c3ccc(OC)cc3)cc2CC(=O)N([C@H](C)CO)C[C@@H]1C	/	/	6	/	/	/
NS(=O)(=O)c1ccc(CNC(=O)Cc2ccc(S(=O)(=O)N3CCOCC3)s2)cc1	/	/	15	-3	-4	18
COc1ccc(Nc2nnc(SCc3cc([N+](=O)[O-])cc4c3OCOC4)s2)cc1	-2	44*	-1	-21	10	-6
O=C(CN(Cc1ccccc1)S(=O)(=O)c1ccccc1)N/N=C/c1ccccc1C(=O)O	-4	10	10	6	-9	-4
